Compounds with a hit are over-represented: about 1.2% of the library has one in this group of screens.
Efflux pump inh: antifungal efflux pump inhibition, Nile Red retention. 330,000 tested, 0.44% active. S. cerevisiae Candida pump triplex. inhibition, % at 10 µM;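 active = plate passing quality check with inhibition over a set limit, or well fluorescence over plate mean plus 4 SD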;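 also: Nile Red retained in pooled yeast measured as flow cytometry median fluorescence; 0% = buffer negative control and 100% = Enniatin B positive control; higher means more Nile Red kept so more efflux inhibition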
SR-BI DiI-HDL act: activators of SR-BI mediated HDL lipid uptake | activation, % at 12.5 µM | CHO ldlA[mSR-BI] cells, DiI-HDL uptake fluorescence, 3 h; 100 = double the neutral-control signal | 320,000 tested, 0.096% active | AID 504775;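 active = mean replicate activation of at least 60% and every replicate at or above 60%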;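 also: 0% = median plate neutral-control signal and 100% = twice that signal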
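Material: SR-BI-overexpressing, LDLR-lacking CHO cells; schedule: compound exposure 3 h, 37 °C; reagent: DiI-labelled HDL at 10 µg/mL final; technique: bottom-read fluorescence, 550/595 nm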
SR-BI HDL uptake: blocks mouse SR-BI lipid uptake from DiI-HDL | Q61009 | ldlA[mSR-BI] CHO cells, DiI-HDL uptake fluorescence, 3 h | inhibition, % at 12.5 µM | 320,000 tested, 0.96% active;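 active = mean replicate inhibition of at least 70% and a set share of replicates each scoring 70 or more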;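 also: 0% = median of neutral control wells and 100% = median of positive control wells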
Target sequence (Q61009 whole entry, looked up): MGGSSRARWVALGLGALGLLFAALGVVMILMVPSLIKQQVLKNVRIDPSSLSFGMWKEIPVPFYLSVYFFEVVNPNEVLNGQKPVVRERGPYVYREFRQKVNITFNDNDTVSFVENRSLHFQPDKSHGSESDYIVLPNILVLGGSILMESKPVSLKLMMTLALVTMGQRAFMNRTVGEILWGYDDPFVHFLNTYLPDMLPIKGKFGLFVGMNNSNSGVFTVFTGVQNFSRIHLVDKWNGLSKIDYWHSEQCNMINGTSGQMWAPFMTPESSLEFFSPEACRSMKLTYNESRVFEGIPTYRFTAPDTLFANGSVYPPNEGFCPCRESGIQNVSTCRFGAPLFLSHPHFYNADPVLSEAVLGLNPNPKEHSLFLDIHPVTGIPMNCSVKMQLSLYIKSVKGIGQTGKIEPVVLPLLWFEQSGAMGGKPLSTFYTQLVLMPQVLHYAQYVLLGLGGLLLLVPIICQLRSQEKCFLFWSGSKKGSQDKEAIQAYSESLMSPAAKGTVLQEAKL
CaV13 FRET inh: Disruptors of the CACNA1D IQ motif to Ca2+-dependent inactivation inhibitor domain association, primary screening, Förster resonance energy transfer in intact living …; HEK cells, CFP/YFP FRET ICDI-IQ, plate reader, 10 min; percent FRET-ratio fall versus neutral wells; inhibition, % at 12.3 µM; 340,000 tested, 0.098% active; AID 743397;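 active = mean replicate inhibition of at least 30% and at least 1% of replicates passing that level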;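 also: 0% = median of the neutral control wells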
FN deposit inh: fibronectin deposition inhibition; 350,000 tested, 0.086% active; AH1F fibroblasts, Alexa488-fibronectin deposition fluorescence, overnight; AID 743247; inhibition, % at 12.6 µM;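 active = mean inhibition across replicates of 30% or more, regardless of how many single replicates reach that level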;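 also: positive control wells lacked labelled fibronectin entirely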
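Assay system: AH1F fibroblast monolayer, labelled fibronectin deposition. Amount: 10000 cells per well. Also added: labelled fibronectin 24 nM. Compound: single-point pinned compound. Incubation: cell attachment 1 h, compound and FN exposure overnight. Detection: fluorescence after three HBSS washes, excitation 485 nm, emission 525 nm. Read-out: inhibition of fibronectin deposition signal.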
Numbers without * were called inactive; . = no result given.

SMILES | Efflux pump inh | SR-BI DiI-HDL act | SR-BI HDL uptake | CaV13 FRET inh | FN deposit inh
CCOc1cc(NC(=S)NCC2CCCO2)c(OCC)cc1NC(=O)c1ccccc1C (configuration not stated) | 0.1 | -8.2 | 8.2 | -5.2 | 0.1
Cc1nc(CC(=O)N/N=C/c2ccc(OCC(=O)O)cc2)cs1 | 0.2 | 15.1 | -15.1 | -2.6 | 0.3
O=C(CC1SC(=Nc2ccccc2)N(CCO)C1=O)Nc1ccccc1 (configuration not stated) | 0.1 | -26.5 | 26.5 | -4.1 | 6.3
CCOC(=O)Cc1csc(NC(=O)c2sc3nc4c(C)cc(C)cc4cc3c2N)n1 | 0.1 | -80.2 | 80.2* | -9.9 | .
CCOc1cc(NC(=S)NC)c(OCC)cc1NC(=O)c1ccc(OC)cc1 | -0.1 | -81.8 | 81.8* | 3.8 | 11.0
O=C(/C=C\c1ccc2c(c1)OCO2)Nc1c2c(nn1-c1ccc(Cl)cc1)CSC2 | 0.0 | -74.6 | 74.6* | -6.7 | -2.6
CCCC(=O)Nc1ccc2c(c1)OC[C@H](C)N(CCC(F)(F)F)C[C@@H](C)[C@@H](OC)CN(C)C2=O | . | . | . | . | -0.7
COc1ccc(/C=N/NC(=O)c2nc(-c3ccccc3)cc(-c3ccccc3)n2)cc1OC | 0.0 | -66.9 | 66.9 | . | .
CO[C@H]1CN(C)C(=O)c2ccc(NC(=O)C3CCOCC3)cc2OC[C@H](C)N(Cc2nccs2)C[C@H]1C | . | . | . | . | -11.2
Cc1ccc(C(=O)Nc2cccc(C(F)(F)F)c2)cc1NC(=O)c1csc(-c2ccncc2)n1 | 0.3 | -84.1 | 84.1* | . | .
CCN(CC)c1ccc(NC(=O)/C=C/c2cc(Br)ccc2OC)cc1 | 0.1 | -80.1 | 80.1* | . | .
C[C@H]1CN([C@@H](C)CO)C(=O)c2cccc(NS(=O)(=O)c3cn(C)cn3)c2O[C@@H]1CN(C)Cc1ccc(C(=O)Nc2ccccc2N)cc1 | . | . | . | . | -9.8
O=C(NN=Cc1c(O)ccc2ccccc12)c1ccc2c(c1)OCO2 | -0.2 | -123.9 | 123.9* | -17.5 | -7.6
COc1cc(/C=C/C(=O)Nc2ccc(C(C)=O)cc2)cc(OC)c1OC | 0.1 | -74.9 | 74.8* | -5.4 | 0.7
CSc1ncccc1C(=O)Nc1nc2c(C)cccc2s1 | 0.1 | -73.5 | 73.5* | -7.4 | .
CCN(CC)c1ccc(C2Nc3cccc4cccc(c34)N2)c(O)c1 | 0.2 | -114.0 | 114.0* | -8.6 | .
Cc1ccc(C(C)C)c(OCc2ccc(C(=O)N/N=C/c3ccc(O)c(O)c3)cc2)c1 | 0.1 | -81.6 | 81.6* | -5.6 | 2.3
O=C(Nc1ccc(-c2cn3c(n2)SCC3)cc1)c1ccc2ccccc2n1 | 0.0 | -55.2 | 55.2 | -10.6 | -13.4
COc1ccccc1CNC(=O)CNC(=O)[C@@H]1Cc2ccccc2CN1 | -0.1 | -3.4 | 3.4 | -14.5 | -0.9
COC(=O)C[C@@H]1C[C@@H]2c3cc(NS(=O)(=O)c4ccc(OC)cc4)ccc3O[C@@H]2[C@@H](CO)O1 | . | . | . | . | 1.0
CCOc1cc(N2CCOCC2)c(OCC)cc1NC(=O)c1ccccc1C | -0.1 | -43.7 | 43.7 | 5.8 | -7.2
CN(C)/C=C/C(=O)c1c(F)cccc1F | 0.0 | 0.9 | -0.9 | 93.9* | 1.1
CC(C)NC(=O)Nc1ccc2c(c1)C(=O)N([C@H](C)CO)C[C@@H](C)[C@H](CN(C)C(=O)Nc1ccc(F)cc1)OCCCC[C@@H](C)O2 | . | . | . | . | 7.7
CC1=NN(C(=O)c2ccccc2)C(O)(c2ccc(Br)cc2)C1 (configuration not stated) | 0.1 | -94.3 | 94.3* | -4.6 | -3.7
COc1ccc(-c2csc(NC(=S)NC(=O)/C=C/c3ccco3)n2)cc1OC | -0.2 | -75.9 | 75.9* | -4.1 | -5.5
Cc1ccc(C(C)C)c(OCc2ccc(C(=O)N/N=C/c3cccc(O)c3O)cc2)c1 | -0.2 | -136.1 | 136.1* | -2.6 | -0.3
Cc1cc(C)c(OCCCn2ccnc2)c(C)c1 | 0.0 | 10.9 | -10.9 | -4.0 | -6.6
CNC(=O)C[C@H]1CC[C@@H]2[C@H](COc3ccc(NC(=O)c4cccc(F)c4)cc3C(=O)N2C)O1 | . | . | . | . | -6.8

Screening results from PubChem BioAssay.
